Activity calls are given as the source filed them. The rule behind the calls is not given here.
Tests used:
[1] = target: Translocator protein (Rattus norvegicus) (UniProt P16257); assay: (§1) Displacement of [3H]PK11195 from TSPO in rat kidney mitochondrial membrane after 90 mins by liquid scintillation counting method; assay type: cell membranes
Summary of the method: (§2)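 TSPO binding by radioligand displacement of the TSPO-selective [3H]PK11195 across a concentration range; Ki derived.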

[2] = target: Translocator protein (Rattus norvegicus, UniProt P16257); assay: as §1; assay type: cell membranes; summary of the method: as §2
Translocator protein, sequence (P16257 whole entry, looked up): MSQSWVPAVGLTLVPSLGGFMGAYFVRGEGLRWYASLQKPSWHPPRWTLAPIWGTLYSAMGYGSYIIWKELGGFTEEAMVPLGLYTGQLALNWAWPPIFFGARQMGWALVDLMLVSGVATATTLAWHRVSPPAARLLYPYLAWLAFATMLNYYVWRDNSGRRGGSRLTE

[3] = Antiproliferative activity against human MSC at 10 uM after 48 hrs by MTS assay
Summary of the method: (§3)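 Non-tumoural human mesenchymal stem cells exposed to 100 nM-10 µM for 48 h; viability read by MTS assay.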

[4] = Antiproliferative activity against human U87MG cells expressing wild type p53 after 48 hrs by MTS assay; conditions: U-87 MG
[5] = Antiproliferative activity against human U343MG cells expressing wild type p53 after 48 hrs by MTS assay; conditions: U-343MG
[6] = tested on: T98G; assay: Growth inhibition of human T98G cells expressing p53 mutant after 48 hrs by MTS assay relative to control; assay type: functional
Summary of the method: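 Wild-type p53 U87MG and U343MG cells and mutant-p53 T98G cells were treated with a range of compound concentrations, using the same protocol for each line. Viability was read by MTS assay, and the 48 h treatment with 100 nM–10 µM is stated for U87MG. Results are given as percent inhibition or viable cells versus control, with IC50 taken from concentration–response curves.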

[7] = species on record: Homo sapiens; assay: Growth inhibition of human U87MG-derived CSC at 100 uM after 7 days by MTS assay relative to control; assay type: functional
Summary of the method: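 Glioma CSC viability measured after 24 h and after prolonged (seven-day) exposure, at concentrations up to 100 µM; CSC depletion expressed versus control.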

[8] = Antiproliferative activity against human MSC at 0.01 to 10 uM after 48 hrs by MTS assay; conditions: in the assay text read “0.1 to 10 uM” for “0.01 to 10 uM”; summary of the method: as §3
[9] = Growth inhibition of human U87MG cells at 50 uM after 72 hrs by MTS assay relative to control; assay type: functional, U-87MG ATCC; conditions: U-87 MG, read-out: GI
Summary of the method: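 U87MG cells were exposed to temozolomide (50 µM) alone or combined with 100 nM dual inhibitor for at least 72 h. Viability was measured and expressed as reduction relative to untreated control.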

Translocator protein (Rattus norvegicus), sequence (P16257 whole entry, looked up): as above

Compound	inhibition [1]	Ki [2]	Activity [3]	IC50 [4]	IC50 [5]	growth inhibition (GI) [6]	growth inhibition (GI) [7]	Activity [8]	inhibition of growth at 50 µM [9]
CC[C@H](C)[C@H](NC(=O)[C@@H](NC(=O)C(=O)c1c(-c2ccccc2)[nH]c2ccccc12)C(C)C)C(=O)OC	Dose-dependent effect	0.783 µM	–	–	–	–	–	–	–
CCOC(=O)[C@H](Cc1ccccc1)NC(=O)[C@H](CC(C)C)NC(=O)C(=O)c1c(-c2ccccc2)[nH]c2ccccc12	Dose-dependent effect	0.43 µM	Toxic	2.6 µM	2.1 µM	inactive	65%	Non-toxic	–
COc1ccc(C2=NC(c3ccc(Cl)cc3)C(c3ccc(Cl)cc3)N2C(=O)N2CCNC(=O)C2)c(OC(C)C)c1 (centres undefined)	–	–	–	6.5 µM	12.6 µM	inactive	45%	–	–
Cn1nnc2c(C(N)=O)ncn2c1=O [TEMOZOLOMIDE]	–	–	–	–	–	–	–	–	55%
CC[C@H](C)[C@H](NC(=O)C(=O)c1c(-c2ccccc2)[nH]c2ccccc12)C(=O)N[C@H](C(=O)OC)[C@@H](C)CC	Dose-dependent effect	1 µM	–	–	–	–	–	–	–
COC(=O)[C@H](CC(C)C)NC(=O)[C@@H](NC(=O)C(=O)c1c(-c2ccccc2)[nH]c2ccccc12)C(C)C	Dose-dependent effect	0.365 µM	–	–	–	–	–	–	–
